CHOP UPR activ: activators of apoptotic arm of unfolded protein response (CHOP); CHO-CHOP luciferase reporter, UPR activation, luminescence; percent of tunicamycin response over DMSO baseline; activation, % at 10 µM; 330,000 compounds, 0.34% hits;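 active = at 10 µM dose, activation of 40% or more, normalized to positive control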;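 also: 100% = tunicamycin at 10 µg/mL and 0% = DMSO alone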
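Assay system: CHO-CHOP cells, stable luciferase reporter of PERK-eIF2a-CHOP signalling / Buffer or medium: F12 plus 10% serum / Compound dosing: one dose, 10 µM in 0.5% DMSO / Times: 6 h compound treatment, 37 °C / Technique: luciferase luminescence / Read-out: % reporter activation, DMSO baseline versus tunicamycin full activation / Benchmarks: tunicamycin and DMSO controls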
XBP1 UPR activ: adaptive UPR (XBP1) activation. 330,000 compounds, 0.33% hits. activation, % at 20 µM. CHO-XBP1 luciferase reporter, IRE1-XBP1 UPR activation, luminescence; percent of tunicamycin response, DMSO as zero;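 active = versus positive control, 20 µM dose yields 30% or more activation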;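 also: 100% = tunicamycin at 10 µg/mL and 0% = DMSO only wells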
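Material – CHO cell line with stable XBP1 luciferase reporter · Buffer or medium – F12 plus 10% FBS · Compound – single point, 20 µM final compound, 1% DMSO · Schedule – 16-18 h cell attachment at 37 °C, then 6 h compound exposure · Signal – Steady-Glo luminescence read · Benchmarks – high control tunicamycin 10 µg/mL final, low control DMSO vehicle only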
Mdm2 MdmX PPI: inhibitors of human Mdm2/MdmX interaction; SaOS-2 split-luciferase Mdm2/MdmX complementation, luminescence; O15151+Q00987; 330,000 compounds, 3% hits; inhibition, % at 8 µM;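 active = inhibition of at least 50% at 8 µM in the primary screen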
Dynein cargo inh: dynein cargo transport inhibition | z-score, hits read low | 220,000 compounds, 0.47% hits | 3617.4 mouse cells, GR-EGFP nuclear translocation imaging; test concentration mostly 20 µM; stimulated with dexamethasone, 1 µM; stronger effect = lower value;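 active = plate z-score of nuclear minus cytoplasmic receptor signal below a set negative limit, without overly bright fluorescence or cell loss, cut at about -3.5 in these data, passing the limit was not always enough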;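 also: z-score of nuclear minus cytoplasmic ring GR-EGFP intensity difference per well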
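Also added – dexamethasone, 1.0 µM final · Buffer or medium – tet-free, stripped-serum medium · Schedule – induction 48 h, compound 1 h, agonist 30 min · Detection – formaldehyde fixation, Hoechst nuclear stain, 10x automated fluorescence imaging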
MDM2 E3 inh: inhibitors of human Mdm2 E3 ubiquitin ligase. Q00987. cell-based MDM2 ubiquitination luciferase reporter, 2 h; 0 = plate control, 100 = twice control, blank-subtracted. signal enhancement, % at 5 µM. 210,000 compounds, 0.11% hits. AID 1230;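 active = signal enhancement of 30% or more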;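 also: luminescence tracks abundance of the self-degrading MDM2-luciferase fusion protein; higher signal means inhibition of MDM2 E3 ligase activity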
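Timing – 2 h compound exposure at 37 °C · Assay system – mammalian cells stably expressing self-ubiquitinating, self-degrading MDM2 E3–luciferase fusion · Amount – 2000 cells seeded into each well · Measure – % luminescence enhancement versus blank-corrected plate control mean · Measured by – SteadyLite luminescence, 15 min reagent step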
Beta2AR agonist: human beta-2 adrenergic receptor agonism by FAP; P07550; Am2.2-beta2AR cells, FAP receptor internalization, flow cytometry; response, % (no concentration beside the values); 340,000 compounds, 0.43% hits;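 active = response above a set limit, near 3 SD of response in nonfluorescent compounds, cut at about 42% in these data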
Target sequence (P07550 whole entry, looked up): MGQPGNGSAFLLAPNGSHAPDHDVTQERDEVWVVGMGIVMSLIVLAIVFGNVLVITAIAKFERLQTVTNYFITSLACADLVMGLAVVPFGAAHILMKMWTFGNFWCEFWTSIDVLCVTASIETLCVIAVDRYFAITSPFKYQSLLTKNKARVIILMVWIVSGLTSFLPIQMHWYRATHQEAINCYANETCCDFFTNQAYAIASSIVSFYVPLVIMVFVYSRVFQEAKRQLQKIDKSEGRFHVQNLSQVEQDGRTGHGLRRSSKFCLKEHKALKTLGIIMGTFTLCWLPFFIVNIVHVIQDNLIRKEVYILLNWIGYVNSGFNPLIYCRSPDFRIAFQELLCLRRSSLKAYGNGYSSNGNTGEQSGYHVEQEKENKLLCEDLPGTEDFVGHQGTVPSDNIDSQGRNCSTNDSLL
Mdm2-MdmX conf: confirmation of human Mdm2/MdmX interaction inhibitors | shares compounds with Mdm2 MdmX PPI | Mdm2-MdmX binding, luminescent assay | inhibition, % at 8 µM | 10,000 compounds, 55% hits | AID 489028; in the data active = inhibition above about 40%
Full FLuc ctr: full-length luciferase inhibition in Mdm2/MdmX counter-screen. shares compounds with Mdm2 MdmX PPI. 6,200 compounds, 77% hits. inhibition, % at 8 µM. SaOS-2 full-length luciferase counterscreen, luminescence. AID 504607;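 active = mean inhibition at 8 µM reaching about 37%, which flags the compound as non-specific, limit read from the data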;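 also: p53-null SaOS-2 cells with luciferase driven by a doxycycline-inducible promoter; compound on cells about two nights before reading with doxycycline added after day one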
Beta2AR ag CP1: activates human beta-2 adrenergic receptor; percent response (surface receptor), % at 10 µM; Am2.2-beta2AR cells, FAP surface receptor, flow cytometry; stronger effect = lower value; 1,100 compounds, 25% hits; shares compounds with Beta2AR agonist; AID 540358;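 active = surface receptor percent response at or below 58%, roughly 3 SD from nonfluorescent compounds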
B2AR FAP counter: fluorescence artifact in beta-2AR agonist FAP counterscreen | 1,100 tested, under 10 active | Am2.2 cells, FAP fluorogen flow cytometry; stronger effect = lower value | calls only at 10 µM | shares compounds with Beta2AR agonist | AID 588765;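 active = percent response below a set limit in fluorescence channel 1 and below 50% in channel 8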
Numbers without * were called inactive. In the library only some 3.7% were active in any assay of this set; here they are far more common.

What do the screens show for `CCCn1nc(C(=O)NCCN2CCOCC2)c2ccccc2c1=O`?
CHOP UPR activ: -2; XBP1 UPR activ: -4; Mdm2 MdmX PPI: 16; Dynein cargo inh: 0.082; MDM2 E3 inh: -4; Beta2AR agonist: -4

How did O=C(COc1ccc(S(=O)(=O)N2CCOCC2)cc1)Nc1ccc(Br)cc1 do in these assays?
CHOP UPR activ: -2; XBP1 UPR activ: -4; Mdm2 MdmX PPI: 21; Beta2AR agonist: -1; Beta2AR ag CP1: 102; B2AR FAP counter: inactive

How did C[C@H]1CN([C@@H](C)CO)C(=O)c2cccc(NC(=O)C3CC3)c2O[C@H]1CN(C)S(=O)(=O)c1ccccc1 do in these assays?
CHOP UPR activ: -2; XBP1 UPR activ: 0; Mdm2 MdmX PPI: 19; Beta2AR agonist: -5

How did Cc1ccc(OCC(O)Cn2c(=N)n(Cc3ccccc3)c3ccccc32)cc1 (stereo unspecified) do in these assays?
CHOP UPR activ: -2; XBP1 UPR activ: 1; Mdm2 MdmX PPI: 67*; Dynein cargo inh: -0.043; MDM2 E3 inh: 2; Beta2AR agonist: 55*; Mdm2-MdmX conf: 52*; Full FLuc ctr: 49*; Beta2AR ag CP1: 17*; B2AR FAP counter: inactive

Results for COc1ccc(C(CCNCc2ccc(OC)c(OC)c2)c2ccc(F)cc2)cc1 (stereo unspecified) ?
CHOP UPR activ: 0; XBP1 UPR activ: 0; Mdm2 MdmX PPI: 43; Dynein cargo inh: -0.93; MDM2 E3 inh: -2; Beta2AR agonist: -7; Beta2AR ag CP1: 111; B2AR FAP counter: inactive

How did Oc1ccc2ccccc2c1/C=N/Nc1ccccc1 do in these assays?
CHOP UPR activ: 2; XBP1 UPR activ: -1; Mdm2 MdmX PPI: 9; Dynein cargo inh: -0.55; MDM2 E3 inh: -13; Beta2AR agonist: 5

How did COc1ccc(C(C)NCCC(c2ccc(OC(C)C)cc2)c2ccccc2OC)cc1 (stereo unspecified) do in these assays?
CHOP UPR activ: 1; XBP1 UPR activ: -4; Mdm2 MdmX PPI: 99*; Beta2AR agonist: 23; Mdm2-MdmX conf: 69*; Full FLuc ctr: 56*; Beta2AR ag CP1: 96; B2AR FAP counter: inactive

Results for COc1cccc(NC(=O)CN(C)S(=O)(=O)c2ccc3[nH]c(=O)oc3c2)c1 ?
CHOP UPR activ: 0; XBP1 UPR activ: -5; Mdm2 MdmX PPI: -6; Beta2AR agonist: 16

How did Cc1ccc(Cl)cc1NC(=O)c1cc2ccccc2cc1O do in these assays?
CHOP UPR activ: 26; XBP1 UPR activ: 2; Mdm2 MdmX PPI: 93*; Dynein cargo inh: 0.062; MDM2 E3 inh: -50; Beta2AR agonist: 44*; Mdm2-MdmX conf: 97*; Full FLuc ctr: 52*; Beta2AR ag CP1: 95; B2AR FAP counter: inactive

How did CCCNC(C)C(=O)Nc1ccccc1C (stereo unspecified) do in these assays?
CHOP UPR activ: -2; XBP1 UPR activ: -5; Mdm2 MdmX PPI: -30; Beta2AR agonist: -3; Beta2AR ag CP1: 115; B2AR FAP counter: inactive

Results for Cc1ccc(C(=O)c2cc([N+](=O)[O-])ccc2N2CCCCC2)c(C)c1 ?
CHOP UPR activ: 1; XBP1 UPR activ: 16; Mdm2 MdmX PPI: 55*; Dynein cargo inh: 0.55; Beta2AR agonist: 61*; Mdm2-MdmX conf: 67*; Full FLuc ctr: 125*; Beta2AR ag CP1: 41*; B2AR FAP counter: inactive

What do the screens show for `Cc1ccc2c(c1)c1c(n2CC(O)CNC2CCCCC2)CCCC1` (stereo unspecified)?
CHOP UPR activ: 4; XBP1 UPR activ: 11; Mdm2 MdmX PPI: 100*; Dynein cargo inh: -1.9; MDM2 E3 inh: 4; Beta2AR agonist: 53*; Mdm2-MdmX conf: 46*; Full FLuc ctr: 51*; Beta2AR ag CP1: 112; B2AR FAP counter: inactive

Results for COc1cc(C(CCN2CCN(c3ccccc3)CC2)c2c(OC)cc(OC)c3c(C)cc(=O)oc23)cc(OC)c1OC (stereo unspecified) ?
CHOP UPR activ: 4; XBP1 UPR activ: -1; Mdm2 MdmX PPI: 28; Dynein cargo inh: 0.82; MDM2 E3 inh: -7; Beta2AR agonist: 9

What do the screens show for `O=[N+]([O-])c1cc(S(=O)(=O)C(F)(F)F)ccc1Sc1nc2ccccc2s1`?
CHOP UPR activ: 20; XBP1 UPR activ: -14; Mdm2 MdmX PPI: 96*; Dynein cargo inh: -3.4; MDM2 E3 inh: -6; Beta2AR agonist: 45*; Mdm2-MdmX conf: 10; Beta2AR ag CP1: 73; B2AR FAP counter: inactive

Results for CSc1nc2c(c(=O)[nH]1)C(c1cccs1)C1=C(CCCC1=O)N2 (stereo unspecified) ?
CHOP UPR activ: 0; XBP1 UPR activ: -1; Mdm2 MdmX PPI: -9; Dynein cargo inh: -0.4; MDM2 E3 inh: -2; Beta2AR agonist: -3

How did Cc1cccc(C)c1NC(=O)Cn1nnc(-c2ccc(N3CCOCC3)cc2)n1 do in these assays?
CHOP UPR activ: -3; XBP1 UPR activ: 0; Mdm2 MdmX PPI: 70*; Dynein cargo inh: -0.81; MDM2 E3 inh: -21; Beta2AR agonist: -10; Mdm2-MdmX conf: 20; Beta2AR ag CP1: 103; B2AR FAP counter: inactive

What do the screens show for `COC(=O)C1=C(Nc2ccc(C)cc2)C=C(C)C(C(=O)OC)C1c1cccc(OC)c1` (stereo unspecified)?
CHOP UPR activ: -1; XBP1 UPR activ: 0; Mdm2 MdmX PPI: 53*; Dynein cargo inh: -0.94; MDM2 E3 inh: -17; Beta2AR agonist: -7; Mdm2-MdmX conf: 57*; Full FLuc ctr: 62*

How did CC(C)(C)c1ccc(-n2nc(C#N)c(Cl)cc2=O)cc1 do in these assays?
CHOP UPR activ: -9; XBP1 UPR activ: -10; Mdm2 MdmX PPI: 100*; Dynein cargo inh: -0.11; MDM2 E3 inh: -11; Beta2AR agonist: 52*; Mdm2-MdmX conf: 100*; Full FLuc ctr: 1; Beta2AR ag CP1: 22*; B2AR FAP counter: active

How did COc1cccc(/C=C2\SC(=S)N(CCCC(=O)Nc3ccc(C(=O)O)cc3)C2=O)c1 do in these assays?
CHOP UPR activ: 0; XBP1 UPR activ: 0; Mdm2 MdmX PPI: 24; Beta2AR agonist: 9

What do the screens show for `CCCNc1nc(-c2ccccc2)c(C(=O)OCC)cc1C#N`?
CHOP UPR activ: 0; XBP1 UPR activ: 8; Mdm2 MdmX PPI: 63*; Dynein cargo inh: -0.15; MDM2 E3 inh: 21; Beta2AR agonist: 50*; Mdm2-MdmX conf: 52*; Full FLuc ctr: 64*; Beta2AR ag CP1: 103; B2AR FAP counter: inactive

How did Cc1cccc(NC(=O)c2cc(-c3cccnc3)nc3c(C)cccc23)n1 do in these assays?
CHOP UPR activ: 0; XBP1 UPR activ: -5; Mdm2 MdmX PPI: 50*; Beta2AR agonist: 75*; Mdm2-MdmX conf: 2; Beta2AR ag CP1: 129; B2AR FAP counter: inactive
